In ChEMBL document CHEMBL1127047, “10,5-(Iminomethano)-10,11-dihydro-5H-dibenzo[a,d]cycloheptene and derivatives. Potent PCP receptor ligands” (J Med Chem, 1993):
“And” between values parts separate entries of the source, which are not always exact repeats. Equal values may be shown once.

Tests used:
Glutamate NMDA receptor = experiment: Inhibition of [3H]MK-801 binding to the PCP receptor site in guinea pig brain homogenate; assay type: tissue-based
[1] = In vitro neuroprotection against glutamate-induced toxicity at 5 uM using rat hippocampal cell cultures at 1000 uM of glutamate; assay type: functional, Hippocampus
Method in brief: (§1)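 Dissociated hippocampal cultures from 1–3 day postnatal Sprague–Dawley rats, papain-dissociated and treated with 5 μM cytosine arabinoside. Blind, coded test. In HEPES-buffered salt solution (pH 7.4, 32–34 °C), cultures got a 5 min preincubation with 1 μM glycine plus compound, then 5 min with glycine, compound and glutamate. Next day, 0.4% Trypan Blue; surviving cells in the grid were counted by phase contrast and expressed as % of highest count.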

[2] = In vitro neuroprotection against glutamate-induced toxicity at 5 uM using rat hippocampal cell cultures at 30 uM of glutamate; assay type: functional, Hippocampus; method in brief: as §1
[3] = In vitro neuroprotection against glutamate-induced toxicity at 5 uM using rat hippocampal cell cultures at 0 uM of glutamate; assay type: functional, Hippocampus; method in brief: as §1
[4] = In vitro neuroprotection against glutamate-induced toxicity at 5 uM using rat hippocampal cell cultures at 3 uM of glutamate; assay type: functional, Hippocampus; method in brief: as §1
[5] = In vitro neuroprotection against glutamate-induced toxicity at 5 uM using rat hippocampal cell cultures at 100 uM of glutamate; assay type: functional, Hippocampus; method in brief: as §1
[6] = In vitro neuroprotection against glutamate-induced toxicity at 5 uM using rat hippocampal cell cultures at 300 uM of glutamate; assay type: functional, Hippocampus; method in brief: as §1
[7] = In vitro neuroprotection against glutamate-induced toxicity at 5 uM using rat hippocampal cell cultures at 10 uM of glutamate; assay type: functional, Hippocampus; method in brief: as §1
[8] = In vitro neuroprotection against glutamate-induced toxicity at 10 uM using rat hippocampal cell cultures at 1000 uM of glutamate; assay type: functional, Hippocampus; method in brief: as §1
[9] = In vitro neuroprotection against glutamate-induced toxicity at 10 uM using rat hippocampal cell cultures at 300 uM of glutamate; assay type: functional, Hippocampus; method in brief: as §1
[10] = In vitro neuroprotection against glutamate-induced toxicity at 10 uM using rat hippocampal cell cultures at 30 uM of glutamate; assay type: functional, Hippocampus; method in brief: as §1
[11] = In vitro neuroprotection against glutamate-induced toxicity at 10 uM using rat hippocampal cell cultures at 3 uM of glutamate; assay type: functional, Hippocampus; method in brief: as §1
[12] = In vitro neuroprotection against glutamate-induced toxicity at 10 uM using rat hippocampal cell cultures at 100 uM of glutamate; assay type: functional, Hippocampus; method in brief: as §1
[13] = In vitro neuroprotection against glutamate-induced toxicity at 10 uM using rat hippocampal cell cultures at 10 uM of glutamate; assay type: functional, Hippocampus; method in brief: as §1
[14] = In vitro neuroprotection against glutamate-induced toxicity at 10 uM using rat hippocampal cell cultures at 0 uM of glutamate; assay type: functional, Hippocampus; method in brief: as §1

With COc1ccc2c(c1)C1CN(C)C2Cc2ccc(Br)cc21 (stereo not given) the IC50 (Glutamate NMDA receptor) was 643 nM.
With CC12CNC(Cc3ccccc31)c1ccccc12 (stereo not given) the IC50 (Glutamate NMDA receptor) was 119 nM.
For Nc1ccc2c(c1)C1CNC(C2)c2ccccc21 (stereo not given), the IC50 (Glutamate NMDA receptor) was 486 nM.
Cc1ccc2c(c1)C1CNC(C2)c2ccccc21 (stereo not given) gave an IC50 (Glutamate NMDA receptor) of 108 nM.
With c1ccc(CN2CC3c4ccccc4CC2c2ccccc23)nc1 (stereo not given) the IC50 (Glutamate NMDA receptor) was > 10000 nM.
Molecule O=[N+]([O-])c1ccc2c(c1)C1CNC(C2)c2ccccc21 (stereo not given) has an IC50 (Glutamate NMDA receptor) of 4300 nM.
With COc1ccc2c(c1)C1CNC2Cc2ccc(Cl)cc21 (stereo not given) the IC50 (Glutamate NMDA receptor) was 113 nM.
With CC(=O)N1CC2c3cc([N+](=O)[O-])ccc3CC1c1ccccc12 (stereo not given) the IC50 (Glutamate NMDA receptor) was > 10000 nM.
For COc1ccc2c(c1)C1CNC(C2)c2ccccc21 (stereo not given), the IC50 (Glutamate NMDA receptor) was 168 nM.
Brc1ccc2c(c1)C1CNC(C2)c2ccccc21 (stereo not given) showed an IC50 (Glutamate NMDA receptor) of 51.7 nM.
CN1CC2c3cc(Br)ccc3CC1c1ccccc12 (stereo not given) showed an IC50 (Glutamate NMDA receptor) of 1040 nM.
In the case of COc1ccc2c(c1)C1CNC2Cc2ccc(Br)cc21 (stereo not given), the IC50 (Glutamate NMDA receptor) is reported as 114 nM.
Molecule Ic1ccc2c(c1)C1CNC(C2)c2ccccc21 (stereo not given) has an IC50 (Glutamate NMDA receptor) of 160 nM.
[N-]=[N+]=Nc1ccc2c(c1)C1CNC(C2)c2ccccc21 (stereo not given) showed an IC50 (Glutamate NMDA receptor) of 500 nM.
Work on CN(C)CCCN1CC2c3ccccc3CC1c1ccccc12 (stereo not given) yielded an IC50 (Glutamate NMDA receptor) of 12000 nM.
In the case of Clc1ccc2c(c1)C1CNC2Cc2ccccc21 (stereo not given), the IC50 (Glutamate NMDA receptor) is reported as 690 nM.
In the case of CC(C)N1CC2c3ccccc3CC1c1ccccc12 (stereo not given), the IC50 (Glutamate NMDA receptor) is reported as 1880 nM.
For c1ccc(-c2ccc3c(c2)C2CNC(C3)c3ccccc32)cc1 (stereo not given), the IC50 (Glutamate NMDA receptor) was 421 nM.
In the case of COc1ccc2c(c1)C1CNC2Cc2ccccc21 (stereo not given), the IC50 (Glutamate NMDA receptor) is reported as 332 nM.
For Fc1ccc2c(c1)C1CNC(C2)c2ccc(F)cc21 (stereo not given), the IC50 (Glutamate NMDA receptor) was 51.2 nM.
In the case of CC(=O)N1CC2c3ccccc3CC1c1ccccc12 (stereo not given), the IC50 (Glutamate NMDA receptor) is reported as > 10000 nM.
Work on c1ccc2c(c1)CC1NCC2c2ccccc21 (racemic) yielded a Neuroprotection [1] of 25.5%, a Neuroprotection [2] of 71.5% and a Neuroprotection [3] of 99.1%. It also gave a Neuroprotection [4] of 85.3%, a Neuroprotection [5] of 61.3% and a Neuroprotection [6] of 39.9%. It also gave a Neuroprotection [7] of 76.6%.
With c1ccc2c(c1)CC1NCC2c2ccccc21 (single isomer, unassigned; (+)) the Neuroprotection [1] was 40.5%, the Neuroprotection [2] was 73.3% and the Neuroprotection [3] was 93.6%. The Neuroprotection [4] was 68.8%, the IC50 (Glutamate NMDA receptor) was 37.6 nM and 4.2 nM and the Neuroprotection [5] was 73.9%. The Neuroprotection [6] was 57.2% and the Neuroprotection [7] was 76.3%.
Fc1ccc2c(c1)C1CNC(C2)c2ccccc21 (single isomer, unassigned; (+)) showed an IC50 (Glutamate NMDA receptor) of 15.5 nM.
In the case of CN1CC2c3ccccc3CC1c1ccccc12 (single isomer, unassigned; (+)), the Neuroprotection [8] is reported as 53.3%, the Neuroprotection [1] is reported as 23.3% and the Neuroprotection [2] is reported as 62.7%. It also gave a Neuroprotection [3] of 91%, a Neuroprotection [9] of 56.6% and a Neuroprotection [10] of 92.1%. The Neuroprotection [11] was 93.6%, the Neuroprotection [12] was 84% and the Neuroprotection [13] was 90%. It also gave a Neuroprotection [4] of 74.7%, a Neuroprotection [14] of 97.8% and an IC50 (Glutamate NMDA receptor) of 826 nM. It also gave a Neuroprotection [5] of 59.9%, a Neuroprotection [6] of 58.7% and a Neuroprotection [7] of 65%.
Work on Fc1ccc2c(c1)C1CNC(C2)c2ccccc21 (single isomer, unassigned; (-)) yielded an IC50 (Glutamate NMDA receptor) of 531 nM.
c1ccc2c(c1)CC1NCC2c2ccccc21 (stereo in doubt; 3) showed an IC50 (Glutamate NMDA receptor) of 59.4 nM.
Clc1ccc2c(c1)C1CNC(C2)c2ccccc21 (stereo in doubt; 13c) showed an IC50 (Glutamate NMDA receptor) of 71.3 nM.
Work on Fc1ccc2c(c1)C1CNC(C2)c2ccccc21 (stereo in doubt; 13e) yielded an IC50 (Glutamate NMDA receptor) of 29.4 nM.
Clc1ccc2c(c1)C1CNC(C2)c2ccccc21 (stereo in doubt; (+)-13c) showed an IC50 (Glutamate NMDA receptor) of 32.1 nM.
Clc1ccc2c(c1)C1CNC(C2)c2ccccc21 (stereo in doubt; (-)-13c) gave an IC50 (Glutamate NMDA receptor) of 931 nM.
C[C@]12N[C@H](Cc3ccccc31)c1ccccc12 [DIZOCILPINE] gave a Neuroprotection [1] of 88.4%, a Neuroprotection [2] of 95.5% and a Neuroprotection [3] of 97.5%. For the same molecule, the Neuroprotection [4] was 98.3%, the Neuroprotection [5] was 93.9% and the Neuroprotection [6] was 90.3%. The Neuroprotection [7] was 94.7%.
